Experimental data: ChEMBL document CHEMBL3797149, “1-Sulfonyl-6-Piperazinyl-7-Azaindoles as potent and pseudo-selective 5-HT6 receptor antagonists” (Bioorg Med Chem Lett, 2016)
In brackets after ≈: the same amount, converted by molar mass.

Tests used:
[1] = Ratio of drug level in liver to plasma in CD1 mouse at 3 mg/kg, sc by LC-MS/MS analysis; type: ADME, organism-based
[2] = Intrinsic clearance in mouse liver microsomes at 1 uM by UPLC-MS analysis in presence of NADPH and UDPGA; type: ADME; conditions: read-out: CLH
[3] = AUClast in CD1 mouse plasma at 3 mg/kg, po as single dose after 0.083 to 6 hrs by LC-MS/MS analysis; type: ADME, organism-based; parameters: dose 3 mg/kg, time upper 6 hr, time lower 0.083 hr, route oral
[4] = Tmax in CD1 mouse plasma at 3 mg/kg, sc by LC-MS/MS analysis; type: ADME, organism-based
[5] = AUClast in CD1 mouse brain at 10 mg/kg, po as single dose after 6 hrs by LC-MS/MS analysis; type: ADME, organism-based; parameters: time < 6 hr, dose 10 mg/kg, route oral
[6] = Tmax in CD1 mouse liver at 10 mg/kg, sc by LC-MS/MS analysis; type: ADME, organism-based
[7] = Tmax in CD1 mouse liver at 3 mg/kg, sc by LC-MS/MS analysis; type: ADME, organism-based
[8] = Cmax in CD1 mouse plasma at 10 mg/kg, po as single dose after 0.083 to 6 hrs by LC-MS/MS analysis; type: ADME, organism-based; parameters: dose 10 mg/kg, route oral
[9] = Cmax in CD1 mouse plasma at 3 mg/kg, po as single dose after 0.083 to 6 hrs by LC-MS/MS analysis; type: ADME, organism-based; parameters: dose 3 mg/kg, route oral
[10] = Cmax in CD1 mouse plasma at 10 mg/kg, sc after 0.083 to 6 hrs by LC-MS/MS analysis; type: ADME, organism-based; parameters: dose 10 mg/kg, route subcutaneous
[11] = molecular target: Voltage-gated inwardly rectifying potassium channel KCNH2 (Homo sapiens, UniProt Q12809); assay: Inhibition of human ERG1 expressed in CHO cells by whole cell patch clamp electrophysiology method
Chain of Voltage-gated inwardly rectifying potassium channel KCNH2 (Q12809 whole entry): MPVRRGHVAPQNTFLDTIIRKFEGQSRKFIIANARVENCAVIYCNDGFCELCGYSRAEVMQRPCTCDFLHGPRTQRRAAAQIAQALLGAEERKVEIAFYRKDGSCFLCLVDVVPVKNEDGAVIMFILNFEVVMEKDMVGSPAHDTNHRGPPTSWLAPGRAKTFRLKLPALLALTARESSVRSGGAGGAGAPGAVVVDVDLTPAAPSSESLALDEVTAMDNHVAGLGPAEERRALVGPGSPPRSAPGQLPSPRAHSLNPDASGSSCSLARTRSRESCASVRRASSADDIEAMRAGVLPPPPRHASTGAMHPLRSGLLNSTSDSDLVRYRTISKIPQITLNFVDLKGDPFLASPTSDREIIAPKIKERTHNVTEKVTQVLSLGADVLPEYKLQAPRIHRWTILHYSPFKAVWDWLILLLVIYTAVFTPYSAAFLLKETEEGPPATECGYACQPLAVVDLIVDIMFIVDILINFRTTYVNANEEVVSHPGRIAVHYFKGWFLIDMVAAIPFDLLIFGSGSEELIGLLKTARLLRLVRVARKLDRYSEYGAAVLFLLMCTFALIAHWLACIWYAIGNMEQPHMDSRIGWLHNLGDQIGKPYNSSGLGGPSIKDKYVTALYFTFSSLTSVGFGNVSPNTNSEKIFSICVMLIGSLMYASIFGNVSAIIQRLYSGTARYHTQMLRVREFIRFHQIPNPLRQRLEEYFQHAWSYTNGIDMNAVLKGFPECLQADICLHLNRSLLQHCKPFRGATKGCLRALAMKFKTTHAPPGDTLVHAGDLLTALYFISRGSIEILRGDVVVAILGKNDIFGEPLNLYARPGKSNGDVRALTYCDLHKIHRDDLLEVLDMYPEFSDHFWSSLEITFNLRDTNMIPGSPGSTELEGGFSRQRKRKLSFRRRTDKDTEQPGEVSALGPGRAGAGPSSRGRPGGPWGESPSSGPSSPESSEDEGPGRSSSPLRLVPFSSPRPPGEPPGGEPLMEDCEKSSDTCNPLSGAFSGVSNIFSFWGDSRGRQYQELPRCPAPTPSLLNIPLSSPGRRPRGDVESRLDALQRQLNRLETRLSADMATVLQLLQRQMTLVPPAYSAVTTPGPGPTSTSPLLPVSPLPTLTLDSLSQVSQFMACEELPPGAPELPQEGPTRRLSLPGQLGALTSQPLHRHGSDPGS

[12] = Ratio of drug level in brain to plasma in CD1 mouse at 10 mg/kg, po as single dose by LC-MS/MS analysis; type: ADME, organism-based; conditions: read-out: BPR
[13] = Tmax in CD1 mouse plasma at 10 mg/kg, sc by LC-MS/MS analysis; type: ADME, organism-based
[14] = Tmax in CD1 mouse plasma at 10 mg/kg, po as single dose by LC-MS/MS analysis; type: ADME, organism-based
[15] = AUClast in CD1 mouse liver at 3 mg/kg, sc after 6 hrs by LC-MS/MS analysis; type: ADME, organism-based; parameters: time < 6 hr, dose 3 mg/kg, route subcutaneous
[16] = Ratio of drug level in brain to plasma in CD1 mouse at 3 mg/kg, po as single dose by LC-MS/MS analysis; type: ADME, organism-based; conditions: BLD = below limit of detection
[17] = Cmax in CD1 mouse liver at 10 mg/kg, sc after 6 hrs by LC-MS/MS analysis; type: ADME, organism-based; parameters: dose 10 mg/kg, route subcutaneous
[18] = Cmax in CD1 mouse plasma at 3 mg/kg, sc after 0.083 to 6 hrs by LC-MS/MS analysis; type: ADME, organism-based; parameters: dose 3 mg/kg, route subcutaneous
[19] = Ratio of drug level in brain to plasma in CD1 mouse at 10 mg/kg, sc by LC-MS/MS analysis; type: ADME, organism-based; conditions: read-out: BPR
[20] = AUClast in CD1 mouse plasma at 10 mg/kg, po as single dose after 0.083 to 6 hrs by LC-MS/MS analysis; type: ADME, organism-based; parameters: time upper 6 hr, time lower 0.083 hr, dose 10 mg/kg, route oral
[21] = Tmax in CD1 mouse brain at 10 mg/kg, sc by LC-MS/MS analysis; type: ADME, organism-based
[22] = Tmax in CD1 mouse brain at 3 mg/kg, sc by LC-MS/MS analysis; type: ADME, organism-based
[23] = Intrinsic clearance in rat liver microsomes at 1 uM by UPLC-MS analysis in presence of NADPH and UDPGA; type: ADME; conditions: read-out: CLH
[24] = Cmax in CD1 mouse brain at 10 mg/kg, sc after 6 hrs by LC-MS/MS analysis; type: ADME, organism-based; parameters: dose 10 mg/kg, route subcutaneous
[25] = molecular target: 5-hydroxytryptamine receptor 6 (Homo sapiens, UniProt P50406); assay: Displacement of [3H]LSD from human 5HT6 receptor in HEK293 cell membrane incubated for 1 hr by scintillation counting method; type: cell membranes
Chain of 5-hydroxytryptamine receptor 6 (P50406 whole entry): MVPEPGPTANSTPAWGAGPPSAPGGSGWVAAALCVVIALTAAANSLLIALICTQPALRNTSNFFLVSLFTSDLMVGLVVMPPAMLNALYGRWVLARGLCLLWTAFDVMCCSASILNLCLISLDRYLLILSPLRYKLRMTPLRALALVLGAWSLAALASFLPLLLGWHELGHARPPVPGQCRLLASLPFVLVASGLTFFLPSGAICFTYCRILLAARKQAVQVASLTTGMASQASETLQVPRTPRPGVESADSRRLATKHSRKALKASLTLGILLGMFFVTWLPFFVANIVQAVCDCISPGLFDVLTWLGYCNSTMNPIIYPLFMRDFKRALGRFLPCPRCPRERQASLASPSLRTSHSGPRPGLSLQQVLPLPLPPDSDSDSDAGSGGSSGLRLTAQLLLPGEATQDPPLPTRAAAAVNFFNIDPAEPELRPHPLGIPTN
How it was run: (§1)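 Competition binding: [3H]-LSD displacement for 5-HT6 and [3H]-NMSP displacement for D2. Eight compound concentrations, 5 × 10^-6 to 5 × 10^-13 M, each tested in triplicate. Affinity is reported as Ki.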

[26] = Tmax in CD1 mouse liver at 10 mg/kg, po as single dose by LC-MS/MS analysis; type: ADME, organism-based
[27] = Cmax in CD1 mouse liver at 3 mg/kg, po as single dose after 6 hrs by LC-MS/MS analysis; type: ADME, organism-based; parameters: dose 3 mg/kg, route oral
[28] = Kinetic solubility in sorensen buffer at pH 7.4 incubated for 1 hr by UV-Visible spectrophotometry; type: physicochemical; conditions: read-out: Kinetic_solubility
[29] = Tmax in CD1 mouse liver at 3 mg/kg, po as single dose by LC-MS/MS analysis; type: ADME, organism-based
[30] = molecular target: D(2) dopamine receptor (Homo sapiens, UniProt P14416); assay: Displacement of [3H]NMSP from human dopamine D2S receptor expressed in CHO cell membrane incubated for 1 hr by scintillation counting method; type: cell membranes; how it was run: as §1
Chain of D(2) dopamine receptor (P14416 whole entry): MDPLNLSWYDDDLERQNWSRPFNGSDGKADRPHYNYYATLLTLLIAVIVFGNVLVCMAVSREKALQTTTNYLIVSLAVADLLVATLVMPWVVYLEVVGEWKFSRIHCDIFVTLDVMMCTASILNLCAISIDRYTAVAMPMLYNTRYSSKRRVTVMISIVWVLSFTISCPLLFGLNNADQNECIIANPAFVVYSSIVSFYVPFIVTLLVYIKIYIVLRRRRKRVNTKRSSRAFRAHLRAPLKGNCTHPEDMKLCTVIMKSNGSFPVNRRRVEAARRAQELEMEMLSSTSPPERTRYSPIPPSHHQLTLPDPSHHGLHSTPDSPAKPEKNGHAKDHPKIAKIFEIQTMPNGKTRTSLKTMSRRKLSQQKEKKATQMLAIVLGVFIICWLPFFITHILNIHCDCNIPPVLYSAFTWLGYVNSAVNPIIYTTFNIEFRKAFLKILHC

[31] = AUClast in CD1 mouse brain at 3 mg/kg, sc after 6 hrs by LC-MS/MS analysis; type: ADME, organism-based; parameters: time < 6 hr, dose 3 mg/kg, route subcutaneous
[32] = Ratio of drug level in liver to plasma in CD1 mouse at 10 mg/kg, sc by LC-MS/MS analysis; type: ADME, organism-based
[33] = Tmax in CD1 mouse brain at 10 mg/kg, po as single dose by LC-MS/MS analysis; type: ADME, organism-based
[34] = Cmax in CD1 mouse liver at 10 mg/kg, po as single dose after 6 hrs by LC-MS/MS analysis; type: ADME, organism-based; parameters: dose 10 mg/kg, route oral
[35] = Intrinsic clearance in human liver microsomes at 1 uM by UPLC-MS analysis in presence of NADPH and UDPGA; type: ADME; conditions: read-out: CLH
[36] = Cmax in CD1 mouse liver at 3 mg/kg, sc after 6 hrs by LC-MS/MS analysis; type: ADME, organism-based; parameters: dose 3 mg/kg, route subcutaneous
[37] = Ratio of drug level in brain to plasma in CD1 mouse at 3 mg/kg, sc by LC-MS/MS analysis; type: ADME, organism-based; conditions: read-out: BPR
[38] = molecular target: Cytochrome P450 2D6 (Homo sapiens, UniProt P10635); assay: Inhibition of human recombinant CYP2D6 using AMMC as substrate incubated for 45 mins by fluorescence analysis in presence of NADPH; type: ADME
Chain of Cytochrome P450 2D6 (P10635 whole entry): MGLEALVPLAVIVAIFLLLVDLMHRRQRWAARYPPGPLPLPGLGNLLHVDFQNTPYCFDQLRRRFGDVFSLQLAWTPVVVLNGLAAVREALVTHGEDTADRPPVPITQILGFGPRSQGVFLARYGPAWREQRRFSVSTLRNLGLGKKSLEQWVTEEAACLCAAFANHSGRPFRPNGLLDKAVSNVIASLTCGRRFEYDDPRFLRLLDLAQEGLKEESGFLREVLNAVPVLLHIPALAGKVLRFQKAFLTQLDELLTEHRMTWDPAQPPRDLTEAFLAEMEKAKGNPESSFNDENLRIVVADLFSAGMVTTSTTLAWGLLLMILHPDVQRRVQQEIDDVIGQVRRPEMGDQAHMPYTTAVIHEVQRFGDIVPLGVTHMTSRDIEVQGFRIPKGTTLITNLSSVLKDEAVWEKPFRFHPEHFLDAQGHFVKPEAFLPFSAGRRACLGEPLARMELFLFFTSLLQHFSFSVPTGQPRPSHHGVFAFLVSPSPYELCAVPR

[39] = molecular target: Cytochrome P450 3A4 (Homo sapiens, UniProt P08684); assay: Inhibition of human recombinant CYP3A4 using 7-benzyloxy-trifluoromethylcoumarin as substrate incubated for 30 mins by fluorescence analysis in presence of NADPH; type: ADME
Chain of Cytochrome P450 3A4 (P08684 whole entry): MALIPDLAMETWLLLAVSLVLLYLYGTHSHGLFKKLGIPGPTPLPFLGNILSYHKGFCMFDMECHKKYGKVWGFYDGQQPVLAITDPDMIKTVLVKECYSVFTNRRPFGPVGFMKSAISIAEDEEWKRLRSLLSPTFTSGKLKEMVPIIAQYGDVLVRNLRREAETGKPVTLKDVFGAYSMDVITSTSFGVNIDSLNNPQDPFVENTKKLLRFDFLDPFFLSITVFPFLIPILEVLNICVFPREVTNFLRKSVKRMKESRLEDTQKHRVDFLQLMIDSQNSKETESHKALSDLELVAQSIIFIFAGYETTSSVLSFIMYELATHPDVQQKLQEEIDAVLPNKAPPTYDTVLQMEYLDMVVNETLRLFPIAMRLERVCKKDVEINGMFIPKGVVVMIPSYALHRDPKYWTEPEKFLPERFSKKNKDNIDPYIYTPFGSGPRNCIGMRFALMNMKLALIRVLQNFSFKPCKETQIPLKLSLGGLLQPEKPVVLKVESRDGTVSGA

[40] = AUClast in CD1 mouse liver at 10 mg/kg, sc after 6 hrs by LC-MS/MS analysis; type: ADME, organism-based; parameters: dose 10 mg/kg, time < 6 hr, route subcutaneous
[41] = Cmax in CD1 mouse brain at 10 mg/kg, po as single dose after 6 hrs by LC-MS/MS analysis; type: ADME, organism-based; parameters: dose 10 mg/kg, route oral
[42] = AUClast in CD1 mouse plasma at 3 mg/kg, sc after 0.083 to 6 hrs by LC-MS/MS analysis; type: ADME, organism-based; parameters: time lower 0.083 hr, dose 3 mg/kg, time upper 6 hr, route subcutaneous
[43] = AUClast in CD1 mouse liver at 3 mg/kg, po as single dose after 6 hrs by LC-MS/MS analysis; type: ADME, organism-based; parameters: dose 3 mg/kg, time < 6 hr, route oral
[44] = Ratio of drug level in liver to plasma in CD1 mouse at 10 mg/kg, po as single dose by LC-MS/MS analysis; type: ADME, organism-based
[45] = Cmax in CD1 mouse brain at 3 mg/kg, sc after 6 hrs by LC-MS/MS analysis; type: ADME, organism-based; parameters: dose 3 mg/kg, route subcutaneous
[46] = tested on: Brain; assay: Tmax in CD1 mouse brain at 3 mg/kg, po as single dose by LC-MS/MS analysis; type: ADME, organism-based; conditions: in vivo, BLD = below limit of detection
[47] = tested on: Brain; assay: Cmax in CD1 mouse brain at 3 mg/kg, po as single dose after 6 hrs by LC-MS/MS analysis; type: ADME, organism-based; parameters: dose 3 mg/kg, route oral; conditions: in vivo, BLD = below limit of detection
[48] = Ratio of drug level in liver to plasma in CD1 mouse at 3 mg/kg, po as single dose by LC-MS/MS analysis; type: ADME, organism-based
[49] = Passive permeability of compound after 4 hrs by sink-PAMPA assay; type: ADME; conditions: read-out: permeability
[50] = Tmax in CD1 mouse plasma at 3 mg/kg, po as single dose by LC-MS/MS analysis; type: ADME, organism-based
[51] = AUClast in CD1 mouse liver at 10 mg/kg, po as single dose after 6 hrs by LC-MS/MS analysis; type: ADME, organism-based; parameters: dose 10 mg/kg, time < 6 hr, route oral
[52] = AUClast in CD1 mouse brain at 10 mg/kg, sc after 6 hrs by LC-MS/MS analysis; type: ADME, organism-based; parameters: dose 10 mg/kg, time < 6 hr, route subcutaneous
[53] = AUClast in CD1 mouse plasma at 10 mg/kg, sc after 0.083 to 6 hrs by LC-MS/MS analysis; type: ADME, organism-based; parameters: time 0.083-6 hr, dose 10 mg/kg, route subcutaneous

Q: Which Kp [1] does the source give for `CC(C)CS(=O)(=O)n1ccc2c(-c3ccc(C(F)(F)F)cc3)cc(N3CCN(C)CC3)nc21` here?
A: 2.7

Q: And the microsomal CLint at 1 µM [2]?
A: 63 µL/min/mg

Q: And the AUC(0-t) [3]?
A: 13 ng·h/mL

Q: And the Tmax [4]?
A: 1 h

Q: What about the AUC(0-t) at 6 h [5] of the same molecule?
A: 134 ng·h/mL

Q: What about the Tmax [6] of the same molecule?
A: 1 h

Q: What about the Tmax [7] of the same molecule?
A: 1 h

Q: What about the Cmax [8] of the same molecule?
A: 17 ng/mL

Q: And the Cmax [9]?
A: 3 ng/mL

Q: And the Cmax [10]?
A: 44 ng/mL

Q: And the IC50 [11]?
A: 2100 nM

Q: And the Kp [12]?
A: 1.4

Q: And the Tmax [13]?
A: 1 h

Q: What about the Tmax [14] of the same molecule?
A: 6 h

Q: What about the AUC(0-t) at 6 h [15] of the same molecule?
A: 241 ng·h/mL

Q: And the BPR [16]?
A: BLD

Q: What about the Cmax [17] of the same molecule?
A: 142 ng/mL

Q: And the Cmax [18]?
A: 18 ng/mL

Q: And the Kp [19]?
A: 0.8

Q: What about the AUC(0-t) [20] of the same molecule?
A: 97 ng·h/mL

Q: And the Tmax [21]?
A: 6 h

Q: What about the Tmax [22] of the same molecule?
A: 6 h

Q: What about the microsomal CLint at 1 µM [23] of the same molecule?
A: 55 µL/min/mg

Q: And the Cmax [24]?
A: 36 ng/mL

Q: What about the Ki [25] of the same molecule?
A: 4 nM

Q: And the Tmax [26]?
A: 0.5 h

Q: And the Cmax [27]?
A: 110 ng/mL

Q: What about the solubility kinetic at 1 h [28] of the same molecule?
A: 8 µg/mL (≈ 16.6 µM)

Q: What about the Tmax [29] of the same molecule?
A: 0.25 h

Q: And the Ki [30]?
A: 367 nM

Q: And the AUC(0-t) at 6 h [31]?
A: 79 ng·h/mL

Q: And the Kp [32]?
A: 3.3

Q: And the Tmax [33]?
A: 6 h

Q: What about the Cmax [34] of the same molecule?
A: 740 ng/mL

Q: And the microsomal CLint at 1 µM [35]?
A: 20 µL/min/mg

Q: And the Cmax [36]?
A: 43 ng/mL

Q: And the Kp [37]?
A: 0.9

Q: And the IC50 [38]?
A: 3300 nM

Q: What about the IC50 [39] of the same molecule?
A: 1100 nM

Q: And the AUC(0-t) at 6 h [40]?
A: 687 ng·h/mL

Q: And the Cmax [41]?
A: 26 ng/mL

Q: And the AUC(0-t) [42]?
A: 90 ng·h/mL

Q: And the AUC(0-t) at 6 h [43]?
A: 260 ng·h/mL

Q: What about the Kp [44] of the same molecule?
A: 30.7

Q: And the Cmax [45]?
A: 16 ng/mL

Q: And the Tmax [46]?
A: BLD

Q: What about the Cmax [47] of the same molecule?
A: BLD

Q: And the Kp [48]?
A: 19.5

Q: And the Papp at 4 h [49]?
A: 53.7 ×10⁻⁶ cm/s

Q: And the Tmax [50]?
A: 1 h

Q: What about the AUC(0-t) at 6 h [51] of the same molecule?
A: 2970 ng·h/mL

Q: And the AUC(0-t) at 6 h [52]?
A: 161 ng·h/mL

Q: What about the AUC(0-t) [53] of the same molecule?
A: 208 ng·h/mL
